# Results reported in ChEMBL document CHEMBL5500326, “Does size matter? - Comparing pyranoses with septanoses as ligands of the bacterial lectin FimH” (Eur J Med Chem, 2024).
# How the values were obtained:
# Escherichia coli = test: Ratio of kd for displacement of fluorescent tracer 3'-chloro-N-(2-(3-(3',6'-dihydroxy-3-oxo-3H-spiro[isobenzofuran-1,9'-xanthen]-5-yl)thioureido)ethyl)-4'-(alpha-D-mannopyranosyloxy)biphenyl-4-carboxamide from Escherichia coli F18 full-length FimH expressed in Escherichia coli HM125 to kd for displacement of fluorescent tracer 3'-chloro-N-(2-(3-(3',6'-dihydroxy-3-oxo-3H-spiro[isobenzofuran-1,9'-xanthen]-5-yl)thioureido)ethyl)-4'-(alpha-D-mannopyranosyloxy)biphenyl-4-carboxamide from Escherichia coli F18 FimH lectin domain expressed in Escherichia coli HM125
# Summary of the method: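 Ratio of FP-derived KD for full-length FimH (300 nM protein, 500 nM tracer, ligand from 5 mM) over KD for lectin domain (50 nM each, ligand from 500 μM). Both in HEPES/NaCl/BSA buffer pH 7.4 with DMSO, 24 h equilibration, Ex 485/Em 535 nm, competitive binding model fit.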
# [1] = biological target: Type 1 fimbrin D-mannose specific adhesin (Escherichia coli K-12, UniProt P08191); test: (§1) Displacement of fluorescent tracer 3'-chloro-N-(2-(3-(3',6'-dihydroxy-3-oxo-3H-spiro[isobenzofuran-1,9'-xanthen]-5-yl)thioureido)ethyl)-4'-(alpha-D-mannopyranosyloxy)biphenyl-4-carboxamide from Escherichia coli F18 full-length FimH expressed in Escherichia coli HM125 assessed as dissociation constant incubated for 24 hrs by competitive binding based fluorescence polarization assay
# Summary of the method: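 Competitive FP with full-length FimH at 300 nM and tracer at 500 nM; ligand serially diluted from 5 mM final, or 50 μM for some mannosides, in 20 mM HEPES pH 7.4, 150 mM NaCl, 50 μg/mL BSA, 5% DMSO (10% for poorly soluble ligands, top 500 μM). Read after 24 h, Ex 485/Em 535 nm. KD from competitive binding model fit.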
# [2] = as §1, with “F18” for “F18 full-length”, “FimH […]” for “FimH”
# Summary of the method: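 Competitive FP: 50 nM FimH lectin domain and 50 nM mannoside-fluorescein tracer; ligand serially diluted from 500 μM final in 20 mM HEPES pH 7.4, 150 mM NaCl, 50 μg/mL BSA, 5% DMSO (10% for poorly soluble ligands). Read after 24 h equilibration, Ex 485/Em 535 nm. KD from analytical competitive binding model fit.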
# [3] = Binding affinity to Escherichia coli F18 FimH lectin domain expressed in Escherichia coli HM125 assessed as dissociation constant by isothermal titration calorimetry
# Summary of the method: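 ITC at 25 °C; protein dialyzed against 20 mM HEPES, 150 mM NaCl, pH 7.4, ligand dissolved in dialysate, 5% or 10% DMSO. Baselines corrected and peaks integrated, then global nonlinear regression fitting with confidence intervals.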
# Sequence of Type 1 fimbrin D-mannose specific adhesin (P08191 whole entry): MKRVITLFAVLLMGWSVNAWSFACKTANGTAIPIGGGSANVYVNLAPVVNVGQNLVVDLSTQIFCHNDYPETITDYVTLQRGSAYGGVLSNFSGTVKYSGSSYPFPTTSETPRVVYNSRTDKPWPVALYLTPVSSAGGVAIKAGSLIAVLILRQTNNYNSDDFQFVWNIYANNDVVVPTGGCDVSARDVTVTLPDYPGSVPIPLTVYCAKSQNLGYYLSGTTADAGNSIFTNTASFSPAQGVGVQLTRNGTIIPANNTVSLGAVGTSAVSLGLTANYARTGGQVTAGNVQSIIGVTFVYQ
Kd [1],Compound,Ratio (Escherichia coli),Kd ([1]; read-out: Kd) [µM],Kd ([2]; read-out: Kd) [µM],Kd [3] [µM],Kd [2]
–,N#Cc1ccc(-c2ccc(CO[C@H]3CO[C@H](CO)[C@@H](O)[C@H](O)[C@@H]3O)c(Cl)c2)cc1,29.1,37.8,1.3,–,–
–,N#Cc1ccc(-c2ccc(O[C@H]3CO[C@H](CO)[C@@H](O)[C@H](O)[C@@H]3O)cc2)cc1,–,42.3,0.26,0.838,–
–,N#Cc1cccc(-c2ccc(CO[C@H]3CO[C@H](CO)[C@@H](O)[C@H](O)[C@@H]3O)c(Cl)c2)c1,24.7,35.5,1.44,–,–
–,CCCCCCCO[C@H]1O[C@H](CO)[C@@H](O)[C@H](O)[C@@H]1O,–,3.6,0.0283,–,–
–,OC[C@H]1O[C@H](Oc2ccc(-c3ccccc3)cc2)[C@@H](O)[C@@H](O)[C@@H]1O,–,–,0.0151,–,–
–,NC(=O)c1ccc(-c2ccc(O[C@H]3CO[C@H](CO)[C@@H](O)[C@H](O)[C@@H]3O)c(Cl)c2)cc1,–,7.34,0.12,–,–
Not Active,CCCCCCCO[C@@H]1C[C@@H](O)[C@@H](O)[C@H](O)[C@@H](CO)O1,–,–,–,–,Not Active
–,NC(=O)c1ccc(-c2ccc(CO[C@H]3CO[C@H](CO)[C@@H](O)[C@H](O)[C@@H]3O)cc2)cc1,42.7,116,2.72,–,–
–,NC(=O)c1ccc(-c2ccc(O[C@H]3O[C@H](CO)[C@@H](O)[C@H](O)[C@@H]3O)cc2)cc1,–,0.24,–,–,–
–,N#Cc1ccc(-c2ccc(O[C@H]3O[C@H](CO)[C@@H](O)[C@H](O)[C@@H]3O)cc2)cc1,–,0.208,–,–,–
–,CCCCCCCO[C@H]1CO[C@H](CO)[C@@H](O)[C@H](O)[C@@H]1O,16.4,31.8,1.94,–,–
–,OC[C@H]1OC[C@H](OCc2ccc(-c3ccccc3)cc2)[C@@H](O)[C@@H](O)[C@@H]1O,19.3,110,5.67,–,–
–,OC[C@H]1OC[C@H](OCCCc2ccccc2)[C@@H](O)[C@@H](O)[C@@H]1O,17.8,125,7.05,–,–
–,NC(=O)c1ccc(-c2ccc(O[C@H]3O[C@H](CO)[C@@H](O)[C@H](O)[C@@H]3O)c(Cl)c2)cc1,–,0.086,0.0003,–,–
–,N#Cc1ccc(-c2ccc(O[C@H]3CO[C@H](CO)[C@@H](O)[C@H](O)[C@@H]3O)c(Cl)c2)cc1,–,6.99,0.1,–,–
–,OC[C@H]1O[C@H](Oc2ccc(-c3ccccc3)cc2Cl)[C@@H](O)[C@@H](O)[C@@H]1O,–,0.458,0.0028,–,–
–,OC[C@H]1OC[C@H](Oc2ccc(-c3ccccc3)cc2Cl)[C@@H](O)[C@@H](O)[C@@H]1O,–,6.11,0.06,–,–
–,N#Cc1ccc(-c2ccc(O[C@H]3O[C@H](CO)[C@@H](O)[C@H](O)[C@@H]3O)c(Cl)c2)cc1,–,0.084,0.0005,–,–
–,NC(=O)c1ccc(-c2ccc(CO[C@H]3CO[C@H](CO)[C@@H](O)[C@H](O)[C@@H]3O)c(Cl)c2)cc1,37.6,59.4,1.58,–,–
–,N#Cc1ccc(-c2ccc(CO[C@H]3CO[C@H](CO)[C@@H](O)[C@H](O)[C@@H]3O)cc2)cc1,43.8,63.1,1.44,–,–
–,OC[C@H]1OC[C@H](OCc2ccccc2)[C@@H](O)[C@@H](O)[C@@H]1O,5.2,417,80.1,–,–
